Measured values from ChEMBL document CHEMBL4428098, “Facile synthesis of autophagonizer and evaluation of its activity to induce autophagic cell death in apoptosis-defective cell line” (Bioorg Med Chem Lett, 2016).
The source made the active and inactive calls. The rule behind the calls is not given here.

Columns and labels:
MEF [1] = test: Induction of autophagic cell death in Bax/Bak double knockout MEF after 15 hrs by MTT assay; conditions: Mus musculus
MEF [2] = test: Induction of autophagy in wild-type MEF assessed as conversion of LC3-1 to LC3-2 at 2.5 to 5 uM after 15 hrs by Western blot analysis; assay type: functional, cell-based; conditions: Mus musculus
How it was run: (§1)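 Wild-type and Bax/Bak double-knockout MEFs treated 15 h at the indicated concentrations with DMSO vehicle control. LC3-I to LC3-II conversion assessed by immunoblot.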

MEF [3] = test: Induction of autophagy in Bax/Bak double knockout MEF assessed as autophagosome formation at 2 to 4 uM after 15 hrs by Cyto-ID reagent/ Hoechst 33342 staining based fluorescence assay; assay type: functional, cell-based; conditions: Mus musculus
How it was run: (§2)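 Wild-type and Bax/Bak double-knockout MEFs treated 15 h at the indicated concentrations alongside DMSO vehicle. Stained with Cyto-ID reagent (green) for autophagosomes and MDC (blue) for acidic vacuoles, then imaged.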

MEF [4] = test: Induction of autophagy in Bax/Bak double knockout MEF assessed as accumulation of acidic vacuoles at 2 to 4 uM after 15 hrs by MDC/Hoechst 33342 staining based fluorescence assay; assay type: functional, cell-based; conditions: Mus musculus
How it was run: as §2

HeLa [5] = test: Induction of autophagy in human HeLa cells assessed as accumulation of acidic vacuoles at 3 and 25 uM after 24 hrs by MDC/Hoechst 33342 staining based fluorescence assay; assay type: functional, cell-based
How it was run: (§3)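 Acidic vacuoles in HeLa cells after 24 h exposure, with DMSO vehicle control. Cells stained with MDC and imaged under the DAPI filter.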

MEF [6] = test: Induction of autophagy in wild-type MEF assessed as autophagosome formation at 2 to 4 uM after 15 hrs by Cyto-ID reagent/ Hoechst 33342 staining based fluorescence assay; assay type: functional, cell-based; conditions: Mus musculus
How it was run: as §2

MEF [7] = test: Induction of autophagic cell death in wild-type MEF after 15 hrs by MTT assay; conditions: Mus musculus
MEF [8] = test: Induction of autophagy in wild-type MEF assessed as accumulation of acidic vacuoles at 2 to 4 uM after 15 hrs by MDC/Hoechst 33342 staining based fluorescence assay; assay type: functional, cell-based; conditions: Mus musculus
How it was run: as §2

MEF [9] = test: Induction of autophagy in Bax/Bak double knockout MEF assessed as conversion of LC3-1 to LC3-2 at 2.5 to 5 uM after 15 hrs by Western blot analysis; assay type: functional, cell-based; conditions: Mus musculus
How it was run: as §1

HeLa [10] = test: Induction of autophagy in human HeLa cells assessed as acidic vacuoles at 3 to 25 uM after 24 hrs by MDC/Hoechst 33342 staining based fluorescence assay; assay type: functional, cell-based
How it was run: as §3

HeLa [11] = test: Induction of autophagic cell death in human HeLa cells after 24 hrs by MTT assay; assay type: functional, cell-based
How it was run: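 MTT viability assay in HeLa cells after 24 h treatment over a log concentration range, with DMSO vehicle control. Viable cells normalized to DMSO-treated cells as percent viability. EC50 estimated from a sigmoidal dose–response curve.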

HeLa [12] = test: Induction of autophagy in human HeLa cells assessed as accumulation of acidic vacuoles after 24 hrs by MDC/Hoechst 33342 staining based fluorescence assay; assay type: functional, cell-based
How it was run: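 HeLa cells exposed 24 h over a dose range with DMSO vehicle control, then stained with MDC for acidic vacuoles. Fluorescence read at 335/512 nm (Ex/Em) and normalized to viable cell number from a parallel MTT assay. Per-cell signal expressed relative to DMSO-treated cells as fold intensity. Sigmoidal dose–response curve fitted.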

HeLa [13] = test: Induction of autophagy in human HeLa cells assessed as autophagosome formation after 24 hrs by Cyto-ID reagent/ Hoechst 33342 staining based fluorescence assay; assay type: functional, cell-based
How it was run: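 HeLa cells treated 24 h at various doses, DMSO as vehicle control. Stained with Hoechst 33342 and green Cyto-ID reagent and imaged under DAPI and GFP filters. Plate read at 340/480 nm (Hoechst) and 480/539 nm (Cyto-ID) Ex/Em. Cyto-ID fluorescence per cell taken relative to DMSO-treated cells, and a sigmoidal dose–response curve constructed.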

HeLa [14] = test: Induction of autophagy in human HeLa cells assessed as accumulation of LC3-2 at 2.5 to 5 uM after 24 hrs by Western blot analysis; assay type: functional, cell-based
How it was run: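 Immunoblot of HeLa lysates for LC3-I to LC3-II conversion after 24 h treatment, with DMSO vehicle control and actin probed as reference.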

HeLa [15] = test: Induction of autophagic cell death in human HeLa cells at 8 uM after 24 hrs by MTT assay relative to control; assay type: functional
How it was run: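 HeLa cells exposed 24 h to compound at graded concentrations with DMSO vehicle control; viability read by MTT assay and viable cell number normalized against DMSO-treated cells to give percent viable cells.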

Compound | EC50 (MEF [1]) | Activity (MEF [2]) | Activity (MEF [3]) | Activity (MEF [4]) | Activity (HeLa [5]) | Activity (MEF [6]) | EC50 (MEF [7]) | Activity (MEF [8]) | Activity (MEF [9]) | Activity (HeLa [10]) | EC50 (HeLa [11]) | EC50 (HeLa [12]) | Activity (HeLa [13]) | EC50 (HeLa [13]) | Activity (HeLa [14]) | fold change (FC) (HeLa [15])
O=C(NCCC1CCCC1)c1coc(CSc2nc3sc4c(c3c(=O)n2Cc2ccccc2)CCCC4)n1 | 24.2 µM | inactive | inactive | inactive | inactive | inactive | 28.6 µM | inactive | inactive | inactive | 25 µM | – | – | – | – | –
O=C(NCCN1CCCC1)c1coc(CSc2nc3sc4c(c3c(=O)n2Cc2ccccc2)CCCC4)n1 | 2.2 µM | Active | Active | Active | – | Active | 2.1 µM | Active | Active | – | 3.5 µM | 1.3 µM | Dose-dependent effect | 3.5 µM | Active | 5
